Assay outcomes as filed in PubChem.
Compounds with a hit are over-represented: about 29% of the library has one in this group of screens.
CYP2C19 inhib: blocks human cytochrome P450 2C19. CYP2C19 Supersomes, luciferin-H EGE luminescence, 30 min. inhibition, % at 5 µM. 96,000 tested, 21% active. AID 778;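 active means CYP2C19 inhibition above a set limit at 5 µM in the primary screen, cut at about 50% in these data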
tolC growth inh: blocks growth of E. coli BW25113 tolC mutant. OD615. growth inhibition, % at 10 µM (by protocol). 65,000 tested, 2.2% active. AID 573;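 active means growth inhibition at or above a cutoff equal to the mean over every tested compound plus 3 SD, cut at about 60% in these data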;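 further: growth measured after 20 h incubation at 37 °C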
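Test system: tolC-deleted E. coli BW25113; medium: LB with kanamycin 50 µg/mL; compound: single-point testing at 10 µM; incubation: 20 h compound exposure of bacteria at 37 °C; signal: OD at 615 nm; evaluation: growth inhibition in percent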
CYP2C9 inh: inhibitors of human CYP2C9; CYP2C9 Supersomes, luciferin-H conversion, luminescence; 96,000 tested, 20% active; AID 777; P11712; inhibition, % at 5 µM;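 active means blocking of liver enzyme CYP2C9 beyond about 50% at 5 µM, limit read from the data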
Target sequence (P11712 whole entry, looked up): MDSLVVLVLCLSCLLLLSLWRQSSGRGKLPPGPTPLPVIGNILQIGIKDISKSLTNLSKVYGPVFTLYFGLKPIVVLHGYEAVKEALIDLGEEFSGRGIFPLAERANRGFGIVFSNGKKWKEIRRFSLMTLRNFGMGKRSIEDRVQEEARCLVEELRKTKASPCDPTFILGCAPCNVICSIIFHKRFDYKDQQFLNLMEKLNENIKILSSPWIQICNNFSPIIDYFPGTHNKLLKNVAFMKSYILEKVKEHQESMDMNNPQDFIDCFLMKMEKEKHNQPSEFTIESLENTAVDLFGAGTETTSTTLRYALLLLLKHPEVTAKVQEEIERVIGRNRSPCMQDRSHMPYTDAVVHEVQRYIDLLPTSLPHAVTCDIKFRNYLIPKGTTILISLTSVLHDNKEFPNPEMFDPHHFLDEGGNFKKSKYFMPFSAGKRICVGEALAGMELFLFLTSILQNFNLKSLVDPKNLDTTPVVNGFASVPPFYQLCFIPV
E coli WT exp: blocks growth of wild type E. coli BW25113; OD600 absorbance; growth inhibition, % at 100 µM; 98,000 tested, 0.15% active;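 active means growth inhibition above about 50% at one test dose, limit read from the data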;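 further: growth measured after 20 h incubation at 37 °C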
CYP2C9 act: increases human cytochrome P450 2C9 activity; P11712; recombinant CYP2C9, luciferin-H conversion, luminescence; active compounds read high; factor 1 = untreated enzyme, 0 = blocked; activation factor at 5 µM; 96,000 tested, 1.4% active; AID 1024;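 active means activation factor of 2 or more for CYP2C9 at a 5 µM dose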
CYP2C19 act: activators of human cytochrome P450 2C19; P33261; recombinant CYP2C19, luciferin-H EGE luminescence; active compounds read high; 0 = fully inhibited enzyme, 1 = untreated enzyme; activation factor at 5 µM; 96,000 tested, under 10 active; AID 1025;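 active means activation factor of at least 2 at 5 µM in the primary screen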
Each line names hits and unclear results; the compound was inactive in the other large screens.

CCCNC(=O)c1ccccc1NC(=O)Nc1ccccc1C	CYP2C19 inhib 51 (no result: tolC growth inh)
Cc1noc(C(=O)N2CCN(c3ccc(F)cc3)CC2)c1Cl	none (no result: CYP2C19 inhib, CYP2C9 inh, CYP2C9 act, CYP2C19 act)
O=C(CCC(=O)N1CCN(S(=O)(=O)c2ccccc2)CC1)c1cccs1	none
CC(C)CC(NC(=O)OC(C)(C)C)C(=O)NCc1ccccc1 (stereo not given)	none
CCOC(=O)c1c(NC(=O)c2ccc(-n3cnnn3)cc2)sc2c1CCCC2	none (no result: CYP2C19 inhib, CYP2C9 inh, E coli WT exp, CYP2C9 act, CYP2C19 act)
O=C(Nc1ccc(Cn2nnc3ccccc32)cc1)c1ccco1	none
COc1cccc(-n2c(=O)[nH]cc(C(=O)Nc3ccc(NC(C)=O)cc3)c2=O)c1	none
CC(=O)Oc1cc2oc(=O)c3c(c2cc1Cl)CCC3	none
CC1CCc2nc(NC(=O)c3ccco3)sc2C1 (stereo not given)	CYP2C19 inhib 66.4, CYP2C9 inh 55.7
Cc1ccc(CN(C(=O)Cn2nnc3ccccc32)C(C(=O)NCc2ccco2)c2cccs2)cc1 (stereo not given)	CYP2C19 inhib 73
O=C(C1CCCN(S(=O)(=O)c2ccc(Br)s2)C1)N1CCCCCC1 (stereo not given)	CYP2C19 inhib 63
Cc1c(NC(=O)C2CC(c3c(F)cccc3Cl)=NO2)c(=O)n(-c2ccccc2)n1C (stereo not given)	none
CCCC(=O)Nc1cc(-c2nnc(OC)c3ccccc23)ccc1N1CCCCC1	none (no result: tolC growth inh)
CS(=O)(=O)N(CC(=O)NCc1ccncc1)Cc1ccc(Cl)cc1	CYP2C19 inhib 99, CYP2C9 inh 94
C=CCNC(=S)NNC(=O)c1ccc(OC(C)C)cc1	none (no result: tolC growth inh)
CCOC(=O)CSC1=C(C#N)C(=O)NC(c2ccc(OC)c(OC)c2)S1 (stereo not given)	none
Cc1cc(=O)oc2cc(OCC(=O)NCc3ccccn3)ccc12	none (no result: tolC growth inh)
CCOC(=O)c1cnc2nc[nH]n2c1=O	none (no result: CYP2C19 inhib, CYP2C9 inh, E coli WT exp, CYP2C9 act, CYP2C19 act)
COCCNC(=O)c1onc(CSc2ccc(F)c(F)c2)c1C(=O)O	none (no result: tolC growth inh)
CCOC(=O)C1=C(c2ccccc2)NC(SC)=C(C#N)C1c1ccco1 (stereo not given)	CYP2C9 inh 78
CC(=O)OC1COC(n2ccc3ccccc32)C(OC(C)=O)C1OC(C)=O (stereo not given)	CYP2C19 inhib 67.1
CC1Cc2nc(SCC(=O)Nc3ccc4c(c3)OCCO4)n(C)c(=O)c2S1 (stereo not given)	CYP2C9 inh 52.2
COc1ccc(/C=N/Nc2nccnc2Cl)cc1	CYP2C19 inhib 77 (no result: tolC growth inh)
Cc1nc(C)c(-c2csc(Nc3cccnc3)n2)s1	none
O=C(Cn1c(-c2ccco2)nc2ccccc21)N1CCCCC1	none
COc1ccc(C(=O)OCCN2C(=O)c3ccccc3C2=O)cc1	CYP2C19 inhib 93, CYP2C9 inh 72
Cc1cc(C(=O)COC(=O)CCC(=O)c2ccc3c(c2)OCCO3)c(C)n1Cc1ccco1	CYP2C19 inhib 67, CYP2C9 inh 68
C=CCn1c(SCc2c(C)noc2C)nc2sc3c(c2c1=O)CCCCC3	CYP2C19 inhib 55.8, CYP2C9 inh 95.3
O=C1CC(NCCC2=CCCCC2)C(=O)N1c1cccc(Cl)c1Cl (stereo not given)	none (no result: tolC growth inh)
CCOc1ccc(C(Nc2ccc(C)cc2)P2(=O)OCCCO2)cc1 (stereo not given)	none (no result: tolC growth inh)
Cc1occc1-c1nnc(SCC(=O)Nc2nccs2)n1CCc1ccccc1	none (no result: tolC growth inh)
Cc1cc(NC2CCCCC2)nc(-c2ccccc2O)n1	CYP2C9 inh 57 (no result: tolC growth inh)
COc1ccccc1N(CC(=O)Nc1cc(C)on1)S(=O)(=O)c1ccc(Cl)cc1	CYP2C19 inhib 90.8, CYP2C9 inh 97.7 (no result: tolC growth inh)
Cc1ccc(Nc2nnc(SCn3nnc4ccccc4c3=O)s2)cc1	none (no result: tolC growth inh)
CCCCN(CC)C(=O)c1cccc(Cl)c1	CYP2C19 inhib 70.8
COC(=O)c1cn(NC(=O)c2cc(OC)c(OC)c(OC)c2)c(=O)c2ccccc12	none (no result: tolC growth inh)
O=c1nc(N2CCCCC2)nc(Nc2ccccc2)[nH]1	none (no result: tolC growth inh)
COC(=O)c1ccc(NC(=O)CSc2nccn2CCc2ccccc2)cc1	CYP2C19 inhib 76, CYP2C9 inh 50 (no result: tolC growth inh)
Cc1cccc2cc3c(nc12)SC(=NCC1CCCO1)N(Cc1ccco1)C3 (stereo not given)	CYP2C9 inh 57
CCN(CC)S(=O)(=O)c1ccc2oc(SCC3CN=C(c4ccc(OC)cc4)S3)nc2c1 (stereo not given)	CYP2C9 inh 78.8
CCOc1ccc(C2=Nn3cnnc3SC2)cc1	CYP2C19 inhib 95
